For assay [1], the system named is Staphylococcus aureus. Kind of assay: Antibacterial activity against methicillin-resistant Staphylococcus aureus JCSC 4788 by micro dilution susceptibility test. The assay is classed as functional. The procedure, abridged:
(§1)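 Microbroth dilution MIC in Mueller–Hinton broth following CLSI guidelines, vancomycin as positive control; resazurin added as visible growth indicator. Assays run at least in triplicate.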

Assay [2] concerns Staphylococcus aureus. Kind of assay: Antibacterial activity against Staphylococcus aureus ATCC 6538 by micro dilution susceptibility test. It counts as functional. In short, it runs like this:
as §1

Assay [3] relates to Staphylococcus aureus. Kind of assay: Ratio of MIC for methicillin-resistant Staphylococcus aureus JCSC 4788 re-passaged at 24 hrs intervals for 20 times to MIC for methicillin-resistant Staphylococcus aureus JCSC 4788. The assay is classed as functional. In short, it runs like this:
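Sequential passaging of MRSA JCSC 4788 in MHB with sub-inhibitory compound at 24 h intervals for at least 20 passages at 37 °C. MIC after passaging, by CLSI microbroth dilution, is divided by the initial MIC. Resistance is defined as a rise of more than 4-fold.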

The test system of assay [4] is Staphylococcus aureus. Kind of assay: Antibacterial activity against methicillin-resistant Staphylococcus aureus JCSC 4788 at sub-MIC re-passaged at 24 hrs intervals for 5 times by micro dilution susceptibility test. The assay is classed as functional, organism-based. The procedure, abridged: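 Exponential-phase MRSA JCSC 4788 at 37 °C passaged into fresh MHB containing compound at a sub-inhibitory concentration and re-passaged at 24 h intervals up to at least 20 passages; MIC then redetermined by CLSI microbroth dilution in MHB. Resistance defined as a more than 4-fold increase over the initial MIC.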

In assay [5] the test system is Staphylococcus aureus. Put plainly: Antibacterial activity against methicillin-resistant Staphylococcus aureus JCSC 3063 by micro dilution susceptibility test. It counts as functional. The procedure, abridged:
as §1

The subject of assay [6] is Staphylococcus aureus. Kind of assay: Antibacterial activity against methicillin-resistant Staphylococcus aureus NCTC 10442 by micro dilution susceptibility test. It counts as functional. In short, it runs like this:
as §1

Assay [7] relates to Staphylococcus aureus. Kind of assay: Antibacterial activity against methicillin-resistant Staphylococcus aureus JCSC 4744 by micro dilution susceptibility test. It counts as functional. In short, it runs like this:
as §1

Assay [8] deals with Staphylococcus aureus. Put plainly: Antibacterial activity against methicillin-resistant Staphylococcus aureus JCSC 2172 by micro dilution susceptibility test. It counts as functional. The procedure, abridged: as §1
The test system of a further assay is Salmonella typhi. Kind of assay: Antibacterial activity against Salmonella typhi CMCC 44102 by micro dilution susceptibility test. The assay is classed as functional, Salmonella enterica subsp. enterica serovar Typhi. The settings on record: Salmonella enterica. In short, it runs like this:
as §1

The test system of assay [9] is Staphylococcus aureus. Kind of assay: Antibacterial activity against methicillin-resistant Staphylococcus aureus 85/2082 by micro dilution susceptibility test. It counts as functional. The procedure, abridged:
as §1

A further assay has as its system Bacillus cereus. Put plainly: Antibacterial activity against Bacillus cereus ATCC 10876 by micro dilution susceptibility test. It counts as functional. In short, it runs like this: (§2)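 Microbroth dilution MIC in Mueller–Hinton broth following CLSI guidelines, with vancomycin as positive control; assays run at least in triplicate.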
A further assay has as its system Enterococcus faecalis. Put plainly: Antibacterial activity against Enterococcus faecalis ATCC 29212 by micro dilution susceptibility test. The assay is classed as functional. The procedure, abridged:
as §2

A further assay concerns Escherichia coli. Put plainly: Antibacterial activity against Escherichia coli ATCC 8739 by micro dilution susceptibility test. It counts as functional. In short, it runs like this:
as §2

For the next assay, the system named is Candida albicans. Put plainly: Antibacterial activity against Candida albicans ATCC 10231 by micro dilution susceptibility test. The assay is classed as functional. In short, it runs like this: as §2
Assay [10] concerns Paenibacillus polymyxa. Put plainly: Antibacterial activity against Bacillus polymyxa GIM 1.467 by micro dilution susceptibility test. It counts as functional. In short, it runs like this:
as §2

The subject of the next assay is Enterococcus faecium. Put plainly: Antibacterial activity against vancomycin-resistant Enterococcus faecium by micro dilution susceptibility test. It counts as functional. In short, it runs like this: as §1
In assay [11] the test system is Staphylococcus aureus. Put plainly: Antibacterial activity against Staphylococcus aureus ATCC 29213 by micro dilution susceptibility test. The assay is classed as functional. The procedure, abridged: as §1
For assay [12], the system named is Staphylococcus aureus. Put plainly: Antibacterial activity against methicillin-resistant Staphylococcus aureus JCSC 4469 by micro dilution susceptibility test. The assay is classed as functional. The procedure, abridged: as §1
For assay [13], the system named is Staphylococcus aureus. Put plainly: Antibacterial activity against Staphylococcus aureus CMCC 26003 by micro dilution susceptibility test. The assay is classed as functional. The procedure, abridged:
as §1

Assay [14] concerns Staphylococcus epidermidis. Kind of assay: Antibacterial activity against Staphylococcus epidermidis ATCC 12228 by micro dilution susceptibility test. The assay is classed as functional. In short, it runs like this:
as §2

Another assay deals with Cutibacterium acnes. Kind of assay: Antibacterial activity against Propionicibacterium acnes ATCC 6919 by micro dilution susceptibility test. The assay is classed as functional. In short, it runs like this: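 Microbroth dilution MIC in Mueller–Hinton broth following CLSI guidelines; […]; resazurin added as visible growth indicator; vancomycin positive control; at least triplicate.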

The test system of assay [15] is Staphylococcus aureus. Put plainly: Antibacterial activity against methicillin-resistant Staphylococcus aureus N315 by micro dilution susceptibility test. It counts as functional. In short, it runs like this:
as §1

A further assay concerns Shigella dysenteriae. Put plainly: Antibacterial activity against Shigella dysenteriae CMCC 51252 by micro dilution susceptibility test. The assay is classed as functional. The procedure, abridged:
as §1

In assay [16] the test system is Paenibacillus polymyxa. Put plainly: Antibacterial activity against Bacillus polymyxa ATCC 842 by micro dilution susceptibility test. The assay is classed as functional. The procedure, abridged:
as §2

≈ marks a conversion by molar mass, not a printed value. Calls of active or inactive are those of the source. Some results are limits rather than exact numbers.

Turning to `CC(C)CC1C2=C(Oc3c(C(=O)C(C)C)c(O)cc(O)c31)C(C)(C)C(=O)C(C)(C)C2=O` (centres undefined), the MIC in the assay with Staphylococcus aureus [1] and in the assay on Staphylococcus aureus [2] was 4 µg/mL (≈ 9.33 µM) in each case.

For the compound `CC1COc2c(N3CCN(C)CC3)c(F)cc3c(=O)c(C(=O)O)cn1c23` (centres undefined) [OFLOXACIN], the Ratio in the assay with Staphylococcus aureus [3] stood at 16. For the same compound, the outcome in the assay on Staphylococcus aureus [4] was inactive.

In the case of `CCCCCCCCCC(=O)c1c(O)cc(O)c2c1OC1=C(C(=O)C(C)(C)C(=O)C1(C)C)C2CC(C)C` (centres undefined), the MIC with Staphylococcus aureus [1] and with Staphylococcus aureus [2] was 0.5 µg/mL (≈ 0.975 µM) throughout.

`CCCCCCCCCCC(=O)c1c(O)cc(O)c2c1OC1=C(C(=O)C(C)(C)C(=O)C1(C)C)C2CC(C)C` (centres undefined): the minimum inhibitory concentration (MIC) against Staphylococcus aureus [1] and in the assay on Staphylococcus aureus [2] was 1 µg/mL (≈ 1.9 µM) in each case.

`CCCCCCCCCCCC(=O)c1c(O)cc(O)c2c1OC1=C(C(=O)C(C)(C)C(=O)C1(C)C)C2CC(C)C` (centres undefined): the MIC in the assay on Staphylococcus aureus [1] and with Staphylococcus aureus [2] was 8 µg/mL (≈ 14.8 µM) each time.

Consider `CC(C)CC(=O)c1c(O)cc(O)c2c1OC1=C(C(=O)C(C)(C)C(=O)C1(C)C)C2CC(C)C` (centres undefined), for which the MIC against Staphylococcus aureus [5] was 0.5 µg/mL (≈ 1.13 µM); in the assay on Staphylococcus aureus [6] it was 1 µg/mL (≈ 2.26 µM); against Staphylococcus aureus [7] it was 0.5 µg/mL (≈ 1.13 µM); in the assay on Staphylococcus aureus [8] it was 0.5 µg/mL (≈ 1.13 µM); against Salmonella typhi, above 32 µg/mL; against Staphylococcus aureus [9], 1 µg/mL (≈ 2.26 µM). For the same compound, the MIC was 0.5 µg/mL (≈ 1.13 µM) with Bacillus cereus; 1 µg/mL (≈ 2.26 µM) with Enterococcus faecalis; above 32 µg/mL in the assay on Escherichia coli; above 32 µg/mL with Candida albicans; 1 µg/mL (≈ 2.26 µM) with Staphylococcus aureus [1]; above 32 µg/mL against Paenibacillus polymyxa [10]. The MIC in the assay on Enterococcus faecium was 2 µg/mL (≈ 4.52 µM); in the assay with Staphylococcus aureus [11], 1 µg/mL (≈ 2.26 µM); in the assay with Staphylococcus aureus [12], 0.5 µg/mL (≈ 1.13 µM); against Staphylococcus aureus [2], 0.5 to 1 µg/mL (≈ 1.13 to 2.26 µM); with Staphylococcus aureus [13], 0.5 µg/mL (≈ 1.13 µM); in [14], 1 µg/mL (≈ 2.26 µM). Also, the MIC against Cutibacterium acnes is 0.5 µg/mL (≈ 1.13 µM); in the assay on Staphylococcus aureus [15], 1 µg/mL (≈ 2.26 µM); with Shigella dysenteriae, above 32 µg/mL; in the assay on Paenibacillus polymyxa [16] it was above 32 µg/mL.

For the compound `CC(C)CC1C2=C(Oc3c(C(=O)C4CCC4)c(O)cc(O)c31)C(C)(C)C(=O)C(C)(C)C2=O` (centres undefined), the MIC turned out to be 8 µg/mL (≈ 18.2 µM) against Staphylococcus aureus [1] and 4 µg/mL (≈ 9.08 µM) in the assay with Staphylococcus aureus [2].

For `CC(=O)c1c(O)cc(O)c2c1OC1=C(C(=O)C(C)(C)C(=O)C1(C)C)C2CC(C)C` (centres undefined), the MIC in the assay on Staphylococcus aureus [1] and in the assay with Staphylococcus aureus [2] was 4 µg/mL (≈ 9.99 µM) in each case.

Turning to `CCCCC(=O)c1c(O)cc(O)c2c1OC1=C(C(=O)C(C)(C)C(=O)C1(C)C)C2CC(C)C` (centres undefined), the MIC was found to be 1 µg/mL (≈ 2.26 µM) against Staphylococcus aureus [1] and 0.5 µg/mL (≈ 1.13 µM) in the assay on Staphylococcus aureus [2].

With `CC(C)CC1C2=C(Oc3c(C(=O)C4CCCC4)c(O)cc(O)c31)C(C)(C)C(=O)C(C)(C)C2=O` (centres undefined), the MIC in the assay with Staphylococcus aureus [1] and against Staphylococcus aureus [2] was 4 µg/mL (≈ 8.8 µM) each time.

With `CCCCCCCCCCCCCCCC(=O)c1c(O)cc(O)c2c1OC1=C(C(=O)C(C)(C)C(=O)C1(C)C)C2CC(C)C` (centres undefined), the MIC against Staphylococcus aureus [1] and in the assay on Staphylococcus aureus [2] was above 256 µg/mL in each case.

Take `CC(C)CC(=O)c1c(O)cc2c(c1O)C(CC(C)C)C1=C(O2)C(C)(C)C(=O)C(C)(C)C1=O` (centres undefined): the MIC in the assay with Staphylococcus aureus [1] and against Staphylococcus aureus [2] was 1 µg/mL (≈ 2.26 µM) each time.

For the origin of these results see ChEMBL document CHEMBL4257543, “Structural optimization and antibacterial evaluation of rhodomyrtosone B analogues against MRSA strains” (Medchemcomm, 2018).
